Six molecules from ChEMBL document CHEMBL1131239, “Orally active benzamide antipsychotic agents with affinity for dopamine D2, serotonin 5-HT1A, and adrenergic alpha1 receptors” (J Med Chem, 1998) can be followed below.

The subject of experiment [1] is Rattus norvegicus. Nature of the experiment: Percent catalepsy in male Spargue-Dawley rat at pretreatment time 240 mins and when administered ip at dose 50 mg/kg (4/5L denotes that four rats out of five died during the course of experiment). Type of experiment: functional. The conditions noted are these: route intraperitoneal. In outline:
(§1)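 Catalepsy scored in groups of five rats per drug treatment, with the experimenter blind to drug and dose, in a quiet room. Each session included two control groups: saline (or vehicle) as negative control and haloperidol 2 mg/kg as positive control. Deaths during the experiment were recorded as lethality (e.g., 3/5L) in place of percent catalepsy.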

The test system of experiment [2] is Rattus norvegicus. Nature of the experiment: compound was tested for antipsychotic activity by conditioned avoidance response(CAR) assay in rats with a pretreatment period of 30 min upon intra peritoneal administration at a concentration of 1 mg/kg. Type of experiment: functional. In outline:
(§2)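 Trained rats (N = 4) were run in 1-h sessions on two consecutive days, with the experimenter blind to drug and dose. Fed rats had food and water until placed in the test chambers. Fasted rats had no food overnight before the experiment.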

The target in experiment [3] is T1, Adrenergic receptor alpha-1 (Rattus norvegicus, UniProt P15823+P23944+P43140).
T1 sequence (P15823 whole entry): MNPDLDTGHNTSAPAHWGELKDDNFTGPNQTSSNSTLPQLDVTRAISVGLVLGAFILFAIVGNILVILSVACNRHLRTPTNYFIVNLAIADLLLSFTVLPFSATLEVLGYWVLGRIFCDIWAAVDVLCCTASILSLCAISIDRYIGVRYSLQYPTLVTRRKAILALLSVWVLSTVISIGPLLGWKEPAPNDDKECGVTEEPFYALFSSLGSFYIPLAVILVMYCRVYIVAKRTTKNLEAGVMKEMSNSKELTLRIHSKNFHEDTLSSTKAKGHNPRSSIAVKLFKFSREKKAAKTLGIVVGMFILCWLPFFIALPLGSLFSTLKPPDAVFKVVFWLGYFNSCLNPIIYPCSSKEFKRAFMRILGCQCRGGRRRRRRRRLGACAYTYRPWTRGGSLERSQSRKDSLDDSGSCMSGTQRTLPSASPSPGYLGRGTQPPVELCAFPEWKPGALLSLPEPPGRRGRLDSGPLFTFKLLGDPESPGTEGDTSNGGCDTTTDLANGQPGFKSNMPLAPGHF
T1 sequence (P23944 whole entry): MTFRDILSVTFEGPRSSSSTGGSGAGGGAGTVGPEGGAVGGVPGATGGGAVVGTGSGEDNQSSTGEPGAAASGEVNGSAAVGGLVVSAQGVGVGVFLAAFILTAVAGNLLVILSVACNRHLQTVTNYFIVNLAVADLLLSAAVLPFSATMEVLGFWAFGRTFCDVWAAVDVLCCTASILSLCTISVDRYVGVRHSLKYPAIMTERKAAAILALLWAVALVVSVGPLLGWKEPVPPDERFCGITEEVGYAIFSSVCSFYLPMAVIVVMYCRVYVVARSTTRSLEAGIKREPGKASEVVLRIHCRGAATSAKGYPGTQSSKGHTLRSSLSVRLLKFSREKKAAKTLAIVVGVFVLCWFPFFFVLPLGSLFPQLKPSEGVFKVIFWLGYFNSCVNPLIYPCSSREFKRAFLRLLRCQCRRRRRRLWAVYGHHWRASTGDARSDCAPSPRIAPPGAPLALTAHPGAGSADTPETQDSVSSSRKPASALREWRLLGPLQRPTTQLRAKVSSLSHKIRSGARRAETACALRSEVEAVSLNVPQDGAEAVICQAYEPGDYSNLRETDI
T1 sequence (P43140 whole entry): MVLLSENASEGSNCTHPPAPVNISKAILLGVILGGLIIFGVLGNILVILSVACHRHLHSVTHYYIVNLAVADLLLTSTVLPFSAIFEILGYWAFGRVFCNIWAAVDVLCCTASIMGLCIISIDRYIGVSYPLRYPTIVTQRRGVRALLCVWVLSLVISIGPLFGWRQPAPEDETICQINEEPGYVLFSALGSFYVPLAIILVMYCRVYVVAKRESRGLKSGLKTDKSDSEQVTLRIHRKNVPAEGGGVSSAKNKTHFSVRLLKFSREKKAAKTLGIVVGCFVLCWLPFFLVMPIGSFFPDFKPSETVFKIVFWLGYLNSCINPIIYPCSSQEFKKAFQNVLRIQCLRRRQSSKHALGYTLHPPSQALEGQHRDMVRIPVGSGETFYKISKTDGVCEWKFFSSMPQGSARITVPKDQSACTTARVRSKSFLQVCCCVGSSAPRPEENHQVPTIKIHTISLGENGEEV
Description: Binding affinity against Alpha-1 adrenergic receptor from rat cerebral cortex. Type of experiment: tissue-based.

Experiment [4] relates to Rattus norvegicus. Nature of the experiment: compound was tested for antipsychotic activity by conditioned avoidance response(CAR) assay in rats with a pretreatment period of 30 min upon intra peritoneal administration at a concentration of 7.5 mg/kg. Type of experiment: functional. In outline:
as §2

In experiment [5] the test system is Rattus norvegicus. Nature of the experiment: compound was tested for antipsychotic activity by conditioned avoidance response(CAR) assay in rats with a pretreatment period of 30 min upon intra peritoneal administration at a concentration of 13.4 mg/kg. Type of experiment: functional. In outline:
as §2

The subject of experiment [6] is Rattus norvegicus. Nature of the experiment: Percent catalepsy in male Spargue-Dawley rat at pretreatment time 60 mins and when administered ip at dose 50 mg/kg (3/5L denotes that three rats out of five died during the course of experiment). Type of experiment: functional. The conditions noted are these: route intraperitoneal. Put shortly:
as §1

The target in experiment [7] is T2, 5-hydroxytryptamine receptor 1A (Rattus norvegicus, UniProt P19327).
T2 sequence (P19327 whole entry): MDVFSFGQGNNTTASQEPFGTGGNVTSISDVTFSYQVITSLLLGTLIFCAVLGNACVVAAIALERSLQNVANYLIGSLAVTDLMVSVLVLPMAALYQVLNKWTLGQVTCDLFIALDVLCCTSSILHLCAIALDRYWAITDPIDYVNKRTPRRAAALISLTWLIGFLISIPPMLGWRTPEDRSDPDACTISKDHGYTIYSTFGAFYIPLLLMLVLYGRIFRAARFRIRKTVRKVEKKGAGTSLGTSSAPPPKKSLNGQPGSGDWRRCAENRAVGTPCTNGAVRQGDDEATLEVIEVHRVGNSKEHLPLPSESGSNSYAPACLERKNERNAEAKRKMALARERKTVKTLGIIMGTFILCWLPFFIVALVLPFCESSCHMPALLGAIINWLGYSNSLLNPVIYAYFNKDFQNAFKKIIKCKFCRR
Description: Compound was evaluated for its binding affinity against 5-hydroxytryptamine 1A receptor from rat cerebral cortex. Type of experiment: tissue-based.

Experiment [8] deals with Rattus norvegicus. Description: compound was tested for antipsychotic activity by conditioned avoidance response(CAR) assay in rats with a pretreatment period of 30 min upon intra peritoneal administration at a concentration of 15 mg/kg. Type of experiment: functional. Put shortly:
as §2

Experiment [9] relates to Rattus norvegicus. Description: compound was tested for antipsychotic activity by conditioned avoidance response(CAR) assay in rats with a pretreatment period of 30 min upon intra peritoneal administration at a concentration of 15 mg/kg. Type of experiment: functional.
The subject of experiment [10] is Rattus norvegicus. Description: compound was tested for antipsychotic activity by conditioned avoidance response(CAR) assay in rats with a pretreatment period of 60 min upon peroral administration at a concentration of 10 mg/kg. The conditions noted are these: route oral. Type of experiment: functional. Put shortly:
as §2

For experiment [11], the system named is Rattus norvegicus. Nature of the experiment: Percent catalepsy in male Spargue-Dawley rat at pretreatment time 240 mins and when administered ip at dose 50 mg/kg. Type of experiment: functional. The conditions noted are these: route intraperitoneal. Put shortly: (§3)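 Catalepsy in rats, groups of five per drug treatment, scored blind to drug and dose. Each session included a saline or vehicle negative control and a haloperidol 2 mg/kg positive control. Deaths during the experiment were recorded in the catalepsy column as number dead out of five.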

Experiment [12] deals with Rattus norvegicus. Nature of the experiment: compound was tested for antipsychotic activity by conditioned avoidance response(CAR) assay in rats with a pretreatment period of 240 min upon intra peritoneal administration at a concentration of 2.5 mg/kg. Type of experiment: functional. Put shortly: as §2
Experiment [13] concerns Rattus norvegicus. Nature of the experiment: compound was tested for antipsychotic activity by conditioned avoidance response(CAR) assay in rats with a pretreatment period of 60 min upon peroral administration at a concentration of 20 mg/kg. The conditions noted are these: route oral. Type of experiment: functional.
Experiment [14] deals with Rattus norvegicus. Nature of the experiment: Percent catalepsy in male Spargue-Dawley rat at pretreatment time 60 mins and when administered ip at dose 50 mg/kg. Type of experiment: functional. The conditions noted are these: route intraperitoneal. Put shortly: as §3
Experiment [15] relates to Rattus norvegicus. Nature of the experiment: compound was tested for antipsychotic activity by conditioned avoidance response(CAR) assay in rats with a pretreatment period of 30 min upon intra peritoneal administration at a concentration of 5 mg/kg. Type of experiment: functional. In outline: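 Rat conditioned avoidance test modified from Martin et al. Trained rats (N = 4) were run in 1-h sessions on two consecutive days. Fed animals had food and water until placed in the test chambers. Dosing was ip with 30 min pretreatment, and activity was expressed as percent inhibition at the stated dose.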

Experiment [16] deals with Rattus norvegicus. Nature of the experiment: compound was tested for antipsychotic activity by conditioned avoidance response(CAR) assay in rats with a pretreatment period of 240 min upon peroral administration at a concentration of 20 mg/kg. Type of experiment: functional. The conditions noted are these: route oral. Put shortly:
as §2

Experiment [17] relates to Rattus norvegicus. Nature of the experiment: compound was tested for antipsychotic activity by conditioned avoidance response(CAR) assay in rats with a pretreatment period of 30 min upon intra peritoneal administration at a concentration of 2.5 mg/kg. Type of experiment: functional. In outline: as §2
In experiment [18] the test system is Rattus norvegicus. Description: Percent catalepsy in male Spargue-Dawley rat at pretreatment time 60 mins and when administered ip at dose 50 mg/kg (1/5L denotes that one rat out of five died during the course of experiment). Type of experiment: functional. The conditions noted are these: route intraperitoneal. Put shortly:
as §1

The test system of experiment [19] is Rattus norvegicus. Description: compound was tested for antipsychotic activity by conditioned avoidance response(CAR) assay in rats with a pretreatment period of 240 min upon peroral administration. The conditions noted are these: po. Type of experiment: functional. Put shortly:
as §2

For experiment [20], the system named is Rattus norvegicus. Nature of the experiment: compound was tested for antipsychotic activity by conditioned avoidance response(CAR) assay in rats with a pretreatment period of 30 min upon intra peritoneal administration. Type of experiment: functional. Put shortly: as §2
Experiment [21] concerns Rattus norvegicus. Description: compound was tested for antipsychotic activity by conditioned avoidance response(CAR) assay in rats with a pretreatment period of 60 min upon peroral administration. Type of experiment: functional. The conditions noted are these: po. Put shortly:
as §2

The subject of experiment [22] is Rattus norvegicus. Description: compound was tested for antipsychotic activity by conditioned avoidance response(CAR) assay in rats and pretreatment period of 60 min upon peroral administration. Type of experiment: functional. The conditions noted are these: po. Put shortly: as §2

`CC(C)Oc1ccccc1N1CCN(Cc2cccc(C(=O)N3CCCC3)c2)CC1`: the Catalepsy in the experiment with Rattus norvegicus [1] and in the experiment on Rattus norvegicus [6] was 0% throughout. The inhibition in vivo (usually the change of the read-out against control, counted positive when it falls) at 1 mg/kg in the experiment with Rattus norvegicus [2] was -44.8%. For the same molecule, the inhibitory constant (Ki) (usually a measure of affinity in units of concentration, obtained from inhibition or displacement) in experiment [3] was 1.9 nM; in experiment [7], 3.6 nM. In addition, in the experiment on Rattus norvegicus [4], the inhibition in vivo at 7.5 mg/kg was -98.3%. The inhibition in vivo at 13.4 mg/kg with Rattus norvegicus [5] was -79.4%.
The molecule `O=C(c1cccc(CN2CCNCC2)c1)N1CCCCC1` displayed a Ki in [3] of more than 1000 nM. Besides, in the experiment with Rattus norvegicus [8], the inhibition in vivo at 15 mg/kg is -30.2%.
Turning to `CC(C)Oc1ccccc1N1CCN(Cc2cccc(C(=O)N3CCc4ccccc43)c2)CC1`, the inhibition in vivo at 1 mg/kg in the experiment on Rattus norvegicus [2] was -1.6%. For the same molecule, the inhibitory constant (Ki) in [3] worked out at 1.7 nM; in [7], 3.4 nM. For the same molecule, in the experiment on Rattus norvegicus [9], the inhibition in vivo at 15 mg/kg was -95.8%. Besides, in the experiment with Rattus norvegicus [10], the inhibition in vivo at 10 mg/kg was -1.4%.
Turning to `CCN(CC)C(=O)c1cccc(CN2CCN(c3ccccc3OC(C)C)CC2)c1`, the Catalepsy came out at 36.8% in the experiment with Rattus norvegicus [11] and 76.9% with Rattus norvegicus [14]. In addition, the values for the inhibition in vivo at 2.5 mg/kg with Rattus norvegicus [12] and in the experiment with Rattus norvegicus [17] were -44.4% and -60%, respectively. Besides, the inhibition in vivo at 1 mg/kg in the experiment with Rattus norvegicus [2] was -65.1%. The values for the Ki in experiment [3] and in experiment [7] were 4.4 nM and 2.1 nM, respectively. For the same molecule, the inhibition in vivo at 20 mg/kg with Rattus norvegicus [13] was -93.4%; in the experiment on Rattus norvegicus [16], -44.6%. Besides, in the experiment on Rattus norvegicus [9], the inhibition in vivo at 15 mg/kg was -94.5%. The inhibition in vivo at 5 mg/kg in the experiment on Rattus norvegicus [15] is -96.2%.
Regarding `CC(C)Oc1ccccc1C1CCN(Cc2cccc(C(=O)N3CCCCC3)c2)CC1`, in the experiment with Rattus norvegicus [18], the Catalepsy is 26.3%. Also, the figures for the ED50 in the experiment with Rattus norvegicus [19], in the experiment on Rattus norvegicus [20] and in the experiment on Rattus norvegicus [21] were 7.93 mg/kg, 0.75 mg/kg and 7.69 mg/kg, respectively. In addition, the inhibition constant (Ki) in experiment [3] is recorded as 2.2 nM.
In the case of `CC(C)Oc1ccccc1N1CCN(Cc2ccc(CN3CCCCC3=O)n2C)CC1` [RWJ-25730], the ED50 (as a rule, the dose at which the effect has come halfway, by size or by number of responders) with Rattus norvegicus [22] was 34.7 mg/kg.
